Published values gathered from unrelated publications.
Lines come from different studies, so protocols differ.
Target: Receptor tyrosine-protein kinase erbB-2 (ERBB2, Homo sapiens, UniProt P04626)

Clc1ccc(Nc2nnc(Cc3ccncc3)c3ccccc23)cc1
remaining signal (cell-free assay; 0.5 µM): 101%

Cc1ccc(C(=O)Nc2ccc(CN3CCN(C)CC3)c(C(F)(F)F)c2)cc1C#Cc1cnc2cccnn12
remaining activity (enzyme activity, inhibitor; 23.5 nM): 44%

O=C1Nc2ccc(Cl)cc2C1=Cc1cc(Cl)c(O)c(Cl)c1
remaining signal (cell-free assay; 0.5 µM): 107%

O=C(NCc1ncc(C(F)(F)F)cc1Cl)c1ccc2c(c1)C1(CCS(=O)(=O)CC1)[C@H](C1CC1)N2S(=O)(=O)c1ccc(F)cc1
remaining binding (cell-free assay, competition with immobilised ligand; 1 µM): 100%

CCCS(=O)(=O)Nc1ccc(F)c(C(=O)c2c[nH]c3ncc(-c4ccc(Cl)cc4)cc23)c1F
inhibition (enzyme activity, inhibitor; 1 µM): < 10%

CC(=O)N1CCC(c2ccc(C(=O)NC3=NCCN3)cc2C(F)(F)F)CC1
remaining binding (cell-free assay, competition with immobilised ligand; 1 µM): 100%

CC/C(=N\NC(=O)NCc1cccc(O)c1)c1ccc(O)c(C)c1O
inhibition (enzyme activity, inhibitor; 0.1 µM): 0.8%

Cc1ccc(C(=O)NCc2ccsc2)cc1C#Cc1cn(C(C)C)c2ncnc(N)c12
activity vs control (enzyme activity, inhibitor; 1 µM): 66%

O=C1NC(=O)c2cc(Nc3ccc(F)cc3)c(Nc3ccc(F)cc3)cc21
remaining signal (cell-free assay; 0.5 µM): 107%

C[C@H](c1ccc(F)cc1)N(Cc1cccc(C(=O)O)c1)C(=O)c1cnc2ccccc2c1
remaining binding (cell-free assay, competition with immobilised ligand; 1 µM): 100%

O=C(CSc1nc2nccnc2c(=O)n1CCc1ccccc1)Nc1nccs1
inhibition (enzyme activity, inhibitor; 10 µM): -11%

CN(C)C(=O)Cn1cc(-c2nc([C@@](C)(c3ccc(-c4cnc(N)nc4)cc3)C3CC3)no2)cn1
remaining binding (cell-free assay, competition with immobilised ligand; 1 µM): 100%

CC(C)(O)[C@H]1CC[C@H](Nc2ccc3ncc(-c4cccc(C(F)(F)F)c4)n3n2)CC1
remaining activity (enzyme activity, inhibitor; 1 µM): 92%

CN1CC(Oc2cnc(C#N)cc2-c2ccn3nc(NC(=O)C4CC4)cc3c2)C1
inhibition (enzyme activity, inhibitor; 1 µM): -3%

Nc1nc(Nc2ccc(S(N)(=O)=O)cc2)nn1C(=O)c1c(F)cccc1F
remaining signal (cell-free assay; 0.5 µM): 91.1%

C[C@@H]1CN(c2cc(-c3nn(C)c4ccc(OC5(C)CC5)cc34)ncn2)C[C@H](C)O1
remaining binding (cell-free assay, competition with immobilised ligand; 1 µM): 80%

Cc1sc(C(=O)NC2COC2)cc1-n1cc(NC(=O)Nc2c(F)cccc2Cl)cn1
remaining activity (enzyme activity, inhibitor; 10 µM): 64.1%

COc1cc(Nc2c(C#N)cnc3cc(OCCCN4CCN(C)CC4)c(OC)cc23)c(Cl)cc1Cl
remaining signal (cell-free assay; 0.5 µM): 32.9%

COc1ccc2c(c1)O[C@@H](c1ccc(OC)c(OC)c1)C[C@H]2NC(=O)C1(c2ccc3c(c2)OC(F)(F)O3)CC1
remaining binding (cell-free assay, competition with immobilised ligand; 1 µM): 75%

COc1ccc(COc2ccc(Cc3cnc(N)nc3N)cc2OC)cc1
remaining signal (cell-free assay; 0.5 µM): 106%

COc1cccc2c(NCc3ccccc3)nc(-n3c(N)nc4ccccc43)nc12
inhibition (target engagement in cells, inhibitor, chemoproteomics; 20 mM): 32.6%

C[C@H](c1ccnc(Nc2nc3ccc(-c4cc(N(C)C)ncn4)cc3[nH]2)c1)N1CCN(C(=O)CC(F)(F)F)CC1
remaining binding (cell-free assay, competition with immobilised ligand; 0.1 µM): 100%

CC(C)(C)c1nc2c(s1)c1nc(N)ncc1c1ccc(NS(=O)(=O)c3c(F)cccc3F)c(F)c12
remaining activity (enzyme activity, inhibitor, radiometric; 1 µM): 109%

COc1cc2nccc(Oc3ccc(NC(=O)c4c5n(n(-c6ccc(F)cc6)c4=O)CCCC5)cc3)c2cc1OC
inhibition (enzyme activity, inhibitor; 0.1 µM): -1%

NS(=O)(=O)c1cc(NC(=O)C2(c3ccccc3Cl)CC2)ccc1Oc1cccc(Cl)c1
remaining binding (cell-free assay, competition with immobilised ligand; 1 µM): 49%

COc1cc2ncnc(Nc3ccc(Oc4ccccc4)cc3C)c2cc1OC
inhibition (enzyme activity, inhibitor; 1 µM): 55%
